Results from different studies.
Each line is one published result; the experiments were not run side by side.
Effect on: cell growth or viability

CCOc1ccc(Nc2c3c(nc4ccccc24)CCC3)cc1  IC50 (J774.1; resazurin; 72 h): 33.2 µM
OCn1ccnc1  IC50 (SH-SY5Y; MTT; 24 h): 6.97 µM
Cc1nc(Nc2ncc(C(=O)Nc3c(C)cccc3Cl)s2)cc(N2CC[C@H](O)C2)n1  inhibition (HuT78; ATP luminescence; 10 µM; 72 h): 7%
CCOC(=O)c1cc(C)n(Cn2cnc3ccccc32)n1  IC50 (SH-SY5Y; MTT; 24 h): 121 µM
[Cl-].[Li+]  IC50 (CHO; MTT): > 10000 µM
C[C@H](Nc1ccc2c(c1)OCCn1cc(N3C(=O)OC[C@H]3C(F)F)nc1-2)C(N)=O  EC50 (NCI-H596; ATP luminescence; 5 days): 0.0829 µM
CN1CCN(c2ccc(Nc3c4ccccc4nc4ccccc34)cc2)CC1  IC50 (PLC-PRF-5; imaging; 72 h): 3.2 µM
Cc1nc(NC(=O)N2CCC[C@H]2C(N)=O)sc1-c1ccnc(C(C)(C)C(F)(F)F)c1  EC50 (NCI-H596; ATP luminescence; 5 days): 0.492 µM
Cc1cnc(CNC(=O)c2c(=O)c3ccc(N4CCCN(C)CC4)nc3n3c2sc2ccccc23)cn1  IC50 (PLC-PRF-5; imaging; 72 h): 0.33 µM
Cc1cc(C)n(Cn2cnc3ccccc32)n1  IC50 (SH-SY5Y; MTT; 24 h): 82.7 µM
c1ccc(Oc2ccc(Nc3c4c(nc5ccccc35)CCC4)cc2)cc1  IC50 (J774.1; resazurin; 72 h): 45.8 µM
